# Measurements as given in publication PMC8688301 (Environment international, 2021).
# Read-outs that look alike come from different tables or passages of the source.
# Experiments:
# [1] = human; for share of the total TTBP-TAZ metabolite concentrations: 2 h
# RXRβ = test: Hepatic mRNA expression; assay type: in vivo, Sprague-Dawley rat; settings: rat liver; 250 mg/kg bw/day by gavage, 7 days; vs control
# Outline: (§1)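 Male Sprague-Dawley rats (4 weeks old, 7-day quarantine) were randomised to a corn-oil control or test compound at 250 mg/kg bw/day in corn oil by oral gavage for 7 days, n = 5 per group. Liver was taken at sacrifice. mRNA was measured by quantitative real-time PCR, normalised to β2 microglobulin (B2m), with relative expression by 2−ΔΔCt. Mean ± SE reported; significance at p 0.05.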
# [2] = Relative body, liver and thyroid weights of exposed rats; assay type: in vivo, Sprague-Dawley rat; settings: 250 mg/kg bw/day by gavage, 7 days, vs control (Table S2)
# RXRγ = test: Hepatic mRNA expression; assay type: in vivo, Sprague-Dawley rat; settings: rat liver; 250 mg/kg bw/day by gavage, 7 days; vs control
# Outline: as §1
# SOD1 = test: Hepatic mRNA expression; assay type: in vivo, Sprague-Dawley rat; settings: rat liver; 250 mg/kg bw/day by gavage, 7 days; vs control
# Outline: as §1
# VEGF = test: Hepatic mRNA expression; assay type: in vivo, Sprague-Dawley rat; settings: rat liver; 250 mg/kg bw/day by gavage, 7 days; vs control
# Outline: as §1
# PXR = test: Hepatic mRNA expression; assay type: in vivo, Sprague-Dawley rat
# LXR = test: Hepatic mRNA expression; assay type: in vivo, Sprague-Dawley rat; settings: rat liver; 250 mg/kg bw/day by gavage, 7 days; vs control
# Outline: as §1
# IL-6 = test: Hepatic mRNA expression; assay type: in vivo, Sprague-Dawley rat; settings: rat liver; 250 mg/kg bw/day by gavage, 7 days; vs control
# Outline: as §1
# TSH = test: Hepatic mRNA expression; assay type: in vivo, Sprague-Dawley rat; settings: rat liver; 250 mg/kg bw/day by gavage, 7 days; vs control
# Outline: as §1
# RXRα = test: Hepatic mRNA expression; assay type: in vivo, Sprague-Dawley rat; settings: rat liver; 250 mg/kg bw/day by gavage, 7 days; vs control
# Outline: as §1
# TNFα = test: Hepatic mRNA expression; assay type: in vivo, Sprague-Dawley rat; settings: rat liver; 250 mg/kg bw/day by gavage, 7 days; vs control
# Outline: as §1
# HOMX1 = test: Hepatic mRNA expression; assay type: in vivo, Sprague-Dawley rat; settings: rat liver; 250 mg/kg bw/day by gavage, 7 days; vs control
# Outline: as §1
# PLIN = test: Hepatic mRNA expression; assay type: in vivo, Sprague-Dawley rat; settings: rat liver; 250 mg/kg bw/day by gavage, 7 days; vs control
# INFγ = test: Hepatic mRNA expression; assay type: in vivo, Sprague-Dawley rat; settings: rat liver; 250 mg/kg bw/day by gavage, 7 days; vs control
# Outline: as §1
# PPARδ = test: Hepatic mRNA expression; assay type: in vivo, Sprague-Dawley rat; settings: rat liver; 250 mg/kg bw/day by gavage, 7 days; vs control
# Outline: as §1
# THRβ = test: Hepatic mRNA expression; assay type: in vivo, Sprague-Dawley rat; settings: rat liver; 250 mg/kg bw/day by gavage, 7 days; vs control
# Outline: as §1
# LPL = test: Hepatic mRNA expression; assay type: in vivo, Sprague-Dawley rat; settings: rat liver; 250 mg/kg bw/day by gavage, 7 days; vs control
# Outline: as §1
# HIF1α = test: Hepatic mRNA expression; assay type: in vivo, Sprague-Dawley rat; settings: rat liver; 250 mg/kg bw/day by gavage, 7 days; vs control
# Outline: as §1
# PPARγ = test: Hepatic mRNA expression; assay type: in vivo, Sprague-Dawley rat; settings: rat liver; 250 mg/kg bw/day by gavage, 7 days; vs control
# Outline: as §1
# [3] = In vitro microsomal incubation, human liver microsomes; settings: for share of the total TTBP-TAZ metabolite concentrations: metabolite formed from TTBP-TAZ in liver microsome incubations, target screening; for formation of 2,4,6-TBP as a result of biotransformation: human liver microsomes
# CAT = test: Hepatic mRNA expression; assay type: in vivo, Sprague-Dawley rat; settings: rat liver; 250 mg/kg bw/day by gavage, 7 days; vs control
# Outline: as §1
# ANGPTL4 = test: Hepatic mRNA expression; assay type: in vivo, Sprague-Dawley rat; settings: rat liver; 250 mg/kg bw/day by gavage, 7 days; vs control
# Outline: as §1
# [4] = animal studies; ref Mörck et al., 2003; cited from earlier work
# [5] = In vitro microsomal incubation, rat liver microsomes; settings: for formation of 2,4,6-TBP as a result of biotransformation: rat liver microsomes
# [6] = rat
# AOX1 = test: Hepatic mRNA expression; assay type: in vivo, Sprague-Dawley rat; settings: rat liver; 250 mg/kg bw/day by gavage, 7 days; vs control
# Outline: as §1
# TG = test: Hepatic mRNA expression; assay type: in vivo, Sprague-Dawley rat; settings: rat liver; 250 mg/kg bw/day by gavage, 7 days; vs control
# Outline: as §1
# [7] = Occurrence of TTBP-TAZ and 2,4,6-TBP in blood and liver of orally exposed rats; parameters: species or system Sprague-Dawley rat; settings: in vivo, 250 mg/kg/day
# AhR = test: Hepatic mRNA expression; assay type: in vivo, Sprague-Dawley rat; settings: rat liver; 250 mg/kg bw/day by gavage, 7 days; vs control
# Outline: as §1
# MYC = test: Hepatic mRNA expression; assay type: in vivo, Sprague-Dawley rat; settings: rat liver; 250 mg/kg bw/day by gavage, 7 days; compared to the 2,4,6 TBP exposure group
compound,measurement,setting,value
"Oc1cc(Br)c(Br)cc1Br [2,4,5-TBP, 2,4,5-Tribromophenol]",share of the total TTBP-TAZ metabolite concentrations,[1]; pH 7.4,12.6%
"COc1c(Br)cc(Br)cc1Br [2,4,6-TBA, 2,4,6-tribromoanisole]",share of the total TTBP-TAZ metabolite concentrations,[1]; pH 7.4,0.02%
"Oc1c(Br)cc(Br)cc1Br [2,4,6-TBP, 2,4,6-Tribromophenol]",RXRβ mRNA expression,RXRβ,significantly downregulated
same,"relative body, liver, and thyroid weights",[2],No significant difference
same,RXRγ mRNA expression,RXRγ,significantly downregulated
same,SOD1 mRNA expression,SOD1,significantly inhibited
same,VEGF mRNA expression,VEGF,significantly inhibited
same,PXR mRNA expression,"PXR; rat liver, 250 mg/kg bw/day by gavage, 7 days, vs control",significantly downregulated
same,LXR mRNA expression,LXR,significantly downregulated
same,IL-6 mRNA expression,IL-6,significantly decreased
same,TSH mRNA expression,TSH,significantly induced
same,RXRα mRNA expression,RXRα,significantly downregulated
same,TNFα mRNA expression,TNFα,significantly decreased
same,HOMX1 mRNA expression,HOMX1,significantly inhibited
same,"PLIN mRNA expression, fold change",PLIN,2.4 fold
same,INFγ mRNA expression,INFγ,significantly decreased
same,PPARδ mRNA expression,PPARδ,significantly downregulated
same,THRβ mRNA expression,THRβ,significantly inhibited
same,LPL mRNA expression,LPL,significantly inhibited
same,HIF1α mRNA expression,HIF1α,significantly inhibited
same,PPARγ mRNA expression,PPARγ,significantly downregulated
same,share of the total TTBP-TAZ metabolite concentrations,[3],87%
same,"concentration ratio of 2,4,6-TBP to 2,4,5-TBP",[3]; metabolites of TTBP-TAZ incubation,6.9
same,CAT mRNA expression,CAT,significantly inhibited
same,ANGPTL4 mRNA expression,ANGPTL4,significantly inhibited
"Oc1ccc(Br)cc1Br [2,4-DBP, 2,4-dibromophenol]",share of the total TTBP-TAZ metabolite concentrations,[3],0.19%
"Brc1c(Br)c(Br)c(CCc2c(Br)c(Br)c(Br)c(Br)c2Br)c(Br)c1Br [DBDPE, decabromodiphenyl ethane]",excreted in feces,[4],90%
same,"formation of 2,4,6-TBP as a result of biotransformation",[5],not formed
same,"formation of 2,4,6-TBP as a result of biotransformation",[3],not formed
"CC(C)(c1cc(Br)c(O)c(Br)c1)c1cc(Br)c(O)c(Br)c1 [TBBPA, tetrabromobisphenol A]","formation of 2,4,6-TBP as a result of biotransformation",[5],not formed
same,"formation of 2,4,6-TBP as a result of biotransformation",[3],not formed
"Brc1cc(Br)c(Oc2nc(Oc3c(Br)cc(Br)cc3Br)nc(Oc3c(Br)cc(Br)cc3Br)n2)c(Br)c1 [TTBP-TAZ, 2,4,6-tris-(2,4,6-tribromophenoxy)-1,3,5-triazine]",RXRβ mRNA expression,RXRβ,downregulated significantly
same,"In vitro intrinsic clearance rate (CLint), depletion",[1]; microsomes,10.3 µL/min/mg
same,"2,4,6-TBP formation rate",[1]; pH 7.4,22.3 µL/min/mg
same,RXRγ mRNA expression,RXRγ,downregulated significantly
same,SOD1 mRNA expression,SOD1,significantly inhibited
same,VEGF mRNA expression,VEGF,significantly inhibited
same,PXR mRNA expression,"PXR; rat, in vivo, 250 mg/kg/day",downregulated significantly
same,TSH mRNA expression,TSH,significantly induced
same,RXRα mRNA expression,RXRα,downregulated significantly
same,TNFα mRNA expression,TNFα,significantly reduced
same,HOMX1 mRNA expression,HOMX1,significantly inhibited
same,"PLIN mRNA expression, fold change",PLIN,28 fold
same,"2,4,6-TBP formation rate","[6]; Sprague-Dawley, pH 7.4",12.8 µL/min/mg
same,"In vitro intrinsic clearance rate (CLint), depletion",[6]; microsomes,5.33 µL/min/mg
same,half-life,"[5]; Sprague-Dawley, rat, liver microsomes, pH 7.4",2.2 h
same,INFγ mRNA expression,INFγ,significantly reduced
same,AOX1 mRNA expression,AOX1,significantly inhibited
same,TG mRNA expression,TG,inhibition
same,"concentration of 2,4,6-TBP in rat blood","[7]; male, Sprague-Dawley, 7 days",50 ± 14 μg/g lipid weight (lw)
same,"concentration of 2,4,6-TBP in rat liver","[7]; male, Sprague-Dawley, 7 days",270 ± 110 μg/g lipid weight (lw)
same,TTBP-TAZ detected in blood samples,[7]; rat,no TTBP-TAZ was detected
same,TTBP-TAZ detected in liver samples,[7]; rat,no TTBP-TAZ was detected
same,LPL mRNA expression,LPL,significantly inhibited
same,HIF1α mRNA expression,HIF1α,significantly inhibited
same,"AhR mRNA expression, fold change compared to control",AhR,18 fold
same,half-life,"[3]; human, liver microsomes, pH 7.4",1.1 h
same,CAT mRNA expression,CAT,significantly inhibited
same,ANGPTL4 mRNA expression,ANGPTL4,significantly inhibited
same,MYC mRNA expression,MYC,significantly induced
